Shown are actives, neighbours in structure and some others; about 2.4% of the full set was active somewhere.
NR2E3 ag-1: agonists of human NR2E3 nuclear receptor. Q9Y5X4. CHO-S Gal4-NCOR/VP16-NR2E3 two-hybrid, luciferase. inhibition of corepressor binding, % at 3.98 µM. hit rate 0.35% among 360,000;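 active = inhibition above the mean of all tested compounds plus 3 SD, cut at about 70% in these data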;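 note: 0% = DMSO with NR2E3 transfected cells and 100% = cells lacking NR2E3 construct; higher means lower luciferase signal from less NR2E3 corepressor binding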
Target sequence (Q9Y5X4 whole entry, looked up, the tested form may be a part): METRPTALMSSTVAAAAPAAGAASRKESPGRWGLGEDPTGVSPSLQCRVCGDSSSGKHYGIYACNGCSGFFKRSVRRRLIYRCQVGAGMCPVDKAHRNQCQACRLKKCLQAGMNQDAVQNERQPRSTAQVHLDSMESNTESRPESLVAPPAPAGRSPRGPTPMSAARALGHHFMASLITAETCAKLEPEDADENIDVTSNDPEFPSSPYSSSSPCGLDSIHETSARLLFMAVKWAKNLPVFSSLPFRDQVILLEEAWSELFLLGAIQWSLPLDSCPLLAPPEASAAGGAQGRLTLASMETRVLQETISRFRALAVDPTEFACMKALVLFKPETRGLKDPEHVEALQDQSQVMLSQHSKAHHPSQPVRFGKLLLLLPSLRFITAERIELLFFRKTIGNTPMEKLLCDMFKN
aDG glyco up: alpha-DG glycosylation activation. activation, % at 10 µM. Pro5-aDG cells, alpha-DG glycosylation AlphaScreen (IIH6); 0% Pro5, 100% B10-LARGE cell signal. AID 624168. hit rate 0.22% among 360,000;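 active = activation of at least 8% versus controls, or a plate z-score of at least 8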;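 note: Pro5 are CHO cells carrying HIG-tagged alpha-DG that lacks glycosylation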
MPTP block: inhibitors of mitochondrial permeability transition pore. hit rate 1.4% among 360,000. AID 602449. isolated mouse mitochondria, Ca2+ swelling absorbance, 30 min. inhibition, % at 10 µM;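 active = inhibition of 50% or more, scaled per plate between neutral and stimulator controls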;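 note: 0% = DMSO wells given calcium and 100% = 1 mM EGTA wells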
NR2E3 ag-2: NR2E3 (human) agonism | Q9Y5X4 | GST-NR2E3/biotin-RetCOR TR-FRET, 1536-well | inhibition of corepressor binding, % at 4.78 µM | hit rate 0.12% among 320,000 | AID 2300;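 active = percent inhibition above the cutoff of mean plus 3 SD of all tested compounds, set per screening campaign, cut at about 20% in these data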;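 note: 0% = DMSO wells and 100% = biotin wells as full block of FRET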
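System: GST-tagged NR2E3 plus biotinylated RetCOR corepressor; Amount: 1.35 nM GST-tagged NR2E3 final; Dosing: single nominal compound dose of 4.8 µM; Schedule: 5 h incubation at 4 °C; Technique: TR-FRET with europium anti-GST and streptavidin-D2, 340 nm excitation; Controls: biotin wells as high control, 0.6% DMSO wells as low control.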
Jurkat NFkB inh: inhibitors of the PMA/ionomycin-induced NF-kB reporter in Jurkat cells. PMA/ionomycin-induced NF-kB luciferase reporter, luminescence. inhibition, % at 4 µM. hit rate 0.53% among 330,000. AID 435003; in the data active = inhibition above about 50%
697 NFkB inh: lowers PMA/ionomycin-induced NF-kB signal in 697 B cells; hit rate 0.33% among 330,000; AID 435022; 697 B-cell NF-kB luciferase reporter, 16 h; inhibition, % at 4 µM; in the data active = inhibition above about 35%
MPTP counter: mitochondrial membrane potential, counter-screen; hit rate 78% among 5,000; isolated mitochondria, Rhodamine 123 fluorescence; inhibition, % at 10 µM; shares compounds with MPTP block; in the data active = inhibition above about 22%;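 note: 0% = DMSO vehicle and 100% = positive control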
MPTP abs DR: dose response confirmation of mitochondrial permeability transition pore inhibitors; shares compounds with MPTP block; isolated mitochondria swelling, absorbance; IC50, µM; hit rate 58% among 780; AID 651561; in the data active = IC50 below about 20 µM
MPTP counter DR: MPTP inhibitor counter-screen activity, dose response; shares compounds with MPTP block; isolated mitochondria counterscreen, fluorescence read-out; IC50, µM; hit rate 49% among 780; in the data active = IC50 below about 80 µM
* = called active by the depositor; i = inactive; / = no result given.

SMILES	NR2E3 ag-1	aDG glyco up	MPTP block	NR2E3 ag-2	Jurkat NFkB inh	697 NFkB inh	MPTP counter	others
O=C(Nc1ccc(Cl)cc1)Nc1nnc(-c2ccncc2)s1	-8.0	-0.4	79.2*	1.7	/	/	23.8*
CC(=O)c1ccc(NC(=O)Nc2ccc(Br)cc2C)cc1	8.5	0.6	89.8*	-0.1	-4.8	24.0	96.5*
O=C1C2C3CC4C5C3C1C5C1(SCCS1)C42 (stereo unspecified)	-3.9	3.5	-1.6	/	/	/	/
CCN(CC)c1ccc(/C=N/N(c2ccccc2)c2ccccc2)c(O)c1	0.2	-0.8	97.4*	1.1	18.9	-11.9	53.6*
CC1=C(CC[C@@H](C)CO)OC2CC3C4CCC5CC(O)CCC5(C)C4CC(=O)C3(C)C12 (stereo partly specified)	-3.6	0.1	-1.0	3.8	-9.9	1.7	/
S=C(Nc1ccc(Cl)cc1Cl)NC1CCCCC1	-107.3	0.2	85.6*	-1.3	-35.4	-67.5	108.8*
O=C(/C(N=Nc1cccc(C(F)(F)F)c1)=C(/O)c1cccs1)C(F)(F)F	-21.7	0.0	86.3*	2.6	-59.1	-113.3	82.1*
N#Cc1ccc(NC(=O)Nc2cccc(C#N)c2)cc1	-0.8	0.8	72.0*	/	/	/	100.0*
CCOc1ccc2cc(C(=O)NCc3ccccc3)c(=N)oc2c1	-36.9	-0.1	1.3	-0.6	-2.4	-11.9	/
O=[N+]([O-])c1ccccc1S(=O)(=O)NCCSCc1ccco1	-1.9	0.4	-0.2	-1.7	4.4	10.4	/
COc1cccc(NC(=O)C2CCN(S(=O)(=O)c3ccc(N4CCCC4=O)cc3)CC2)c1	8.6	0.0	0.5	/	/	/	/
Fc1ccc(NC(=S)Nc2ccc(F)c(Cl)c2)cc1Cl	8.0	0.0	91.6*	-1.5	1.9	14.9	88.8*
CC(=O)c1c(C)[nH]c(C(=O)Nc2cccc(S(=O)(=O)N(C)c3ccccc3)c2)c1C	9.8	0.2	68.4*	1.2	9.8	-6.5	78.5*
CCCNC(=O)C1(C)CCCN(C(=O)Cc2ccc(OC)c(OC)c2)C1 (stereo unspecified)	4.5	-0.2	-2.5	/	/	/	/
CCOc1cc(CNCCc2ccc(S(N)(=O)=O)cc2)ccc1OCc1ccccc1	2.7	5.7*	104.9*	1.1	/	/	40.6*
COc1ccc2c(=O)c(-c3ccc(C)cc3)c(-c3ccccc3)oc2c1	-52.5	0.5	-0.5	/	/	7.5	/
O=C(NCCCn1ccnc1)Nc1ccc(Cl)c(Cl)c1	-15.4	0.1	79.0*	4.6	2.3	-9.5	88.0*
CCCCOc1ccc(/C=C/C(=O)Nc2ccc([N+](=O)[O-])cc2C)cc1	3.5	-0.1	5.4	1.6	22.6	-33.3	/
S=C(NCc1cccs1)Nc1cccc(Cl)c1	-1.2	0.1	91.4*	4.7	1.5	26.6	98.5*
C=CCn1c(CCC(O)COCCC)n[nH]c1=S (stereo unspecified)	10.2	0.5	0.1	1.0	-11.3	17.7	/
COc1ccc(OC)c(N=c2oc3cc(O)ccc3cc2C(N)=O)c1	-46.0	-0.1	15.1	1.1	2.1	17.2	/
CCOC(=O)c1c(NC(=O)/C=C\C(=O)O)sc(C)c1-c1ccccc1	-5.2	-0.3	48.6	3.1	-5.9	15.7	/
c1ccc2cc(CSCc3nc4ccccc4[nH]3)ccc2c1	-31.9	0.7	88.2*	1.5	-11.1	-11.9	87.8*
CC(=O)N1CCN(C(=O)c2cc(C)nc3ccccc23)CC1	11.8	-0.4	-0.5	-1.6	5.9	8.7	/
C(=C\c1nc(N2CCCCCC2)c2ccccc2n1)/c1ccccc1	-14.7	0.2	65.0*	-2.4	-7.3	-14.7	93.3*
SMILES	NR2E3 ag-1	aDG glyco up	MPTP block	NR2E3 ag-2	Jurkat NFkB inh	697 NFkB inh	MPTP counter	others
CCOC(=O)C(C)On1c(-c2cccc(Cl)c2)nc2ccc([N+](=O)[O-])cc21 (stereo unspecified)	-78.0	0.9	86.8*	-1.5	-118.8	-97.6	99.3*
CCOC(=O)N1CCC(N(CCOC)C(=O)Nc2ccc(Cl)cc2)CC1	-8.1	0.0	63.6*	-0.2	-7.4	0.4	77.0*
Cc1ccc(C)c(NC(=O)C(Sc2ncnc3ccccc23)c2ccccc2)c1 (stereo unspecified)	-23.5	1.2	3.7	2.3	6.2	-7.1	/
COc1cc(CNCCO)ccc1OCC(=O)Nc1ccc(Br)cc1	-16.6	0.5	59.3*	-2.8	-20.9	10.8	-9.9	MPTP abs DR=i;MPTP counter DR=>80
Cc1nc(C)c(-c2ccn(C(=O)NC(C)C)n2)s1	11.6	0.1	1.7	-0.5	13.7	-1.3	/
CCN(CC)CCNC(=O)c1cc2c(-c3ccc(Cl)cc3)nn(C)c2s1	-5.9	0.4	85.7*	4.4	-8.7	-13.5	-26.3
Cc1cccc2[nH]c3c(N4CC=C(c5ccc(F)cc5)CC4)ncnc3c12	11.2	0.0	66.5*	-1.8	-1.8	-1.3	62.3*
CCCN(Cc1nnc(-c2ccccc2Cl)o1)C(=O)COc1ccc(Cl)cc1	23.6	0.3	0.7	6.2	-9.2	-13.5	/
O=C(C#Cc1cccc([N+](=O)[O-])c1)c1ccccc1	-1.2	-0.3	-2.9	2.5	9.8	-49.4	/
COc1ccccc1NS(=O)(=O)c1cccc(NC(=O)Nc2ccc(Cl)cc2)c1	1.8	5.0	82.8*	5.7	-5.4	-11.2	71.8*
CCN1CCN(c2ncc(C(=O)Nc3c(F)cc(F)cc3Br)c3ccccc23)CC1	-4.8	1.2	69.8*	-0.7	0.7	-4.3	-6.2	MPTP abs DR=7.91*;MPTP counter DR=>80
COC(=O)c1cc(CSc2nc3ccccc3[nH]2)oc1C	-27.1	0.9	82.0*	3.3	-33.4	-86.3	40.2*
O=S(=O)(c1ccc(-c2csc(Nc3ccc(Br)cc3)n2)cc1)N1CCCC1	-4.8	-0.1	59.5*	1.4	29.1	-51.9	56.2*
CSc1ccc(S(=O)(=O)Nc2ccc3c4c(cccc24)CC3)cc1	28.3	0.7	61.2*	-3.9	17.0	6.1	73.0*
